The source made the active and inactive calls. The rule behind the calls is not given here.
What was measured:
Monoglyceride lipase = molecular target: T1, Monoglyceride lipase (Homo sapiens, UniProt Q99685); assay: Inhibition of human recombinant His-tagged MGL expressed in Escherichia coli BL21 DE3 cells using AHMMCE as substrate preincubated with enzyme for 15 mins followed by substrate addition and measured after every 15 mins for 3 hrs by fluorescence based assay
T1 sequence (Q99685 whole entry): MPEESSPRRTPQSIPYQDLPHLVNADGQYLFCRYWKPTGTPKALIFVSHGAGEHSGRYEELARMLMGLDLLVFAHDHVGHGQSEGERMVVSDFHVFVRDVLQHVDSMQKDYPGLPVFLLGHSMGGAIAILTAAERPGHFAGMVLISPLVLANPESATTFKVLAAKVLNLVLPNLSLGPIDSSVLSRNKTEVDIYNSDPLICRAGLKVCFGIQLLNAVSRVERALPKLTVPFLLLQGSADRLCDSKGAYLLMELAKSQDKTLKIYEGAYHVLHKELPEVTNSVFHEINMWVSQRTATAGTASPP
In short: (§1)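 Fluorescent enzyme assay in throughput format. Human recombinant FAAH or purified rat FAAH used arachidonoyl 7-amino-4-methylcoumarin amide as substrate; human recombinant MGL was run by a similar fluorometric procedure.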

[1] = Stability in mouse gastric fluid assessed as half life; assay type: ADME, tissue-based, Gastric juice
In short: (§2)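 Stability assessed as half-life in human, rat and mouse plasma and gastric fluid, and in human, rat and mouse liver microsomal preparations.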

[2] = molecular target: T2, Fatty-acid amide hydrolase 1 (Rattus norvegicus, UniProt P97612); assay: Inhibition of rat recombinant His/GST-tagged FAAH expressed in Escherichia coli cells using AAMCA as substrate incubated for 15 mins followed by substrate addition and measured after every 20 mins for 4 hrs by fluorescence based assay; in short: as §1
T2 sequence (P97612 whole entry): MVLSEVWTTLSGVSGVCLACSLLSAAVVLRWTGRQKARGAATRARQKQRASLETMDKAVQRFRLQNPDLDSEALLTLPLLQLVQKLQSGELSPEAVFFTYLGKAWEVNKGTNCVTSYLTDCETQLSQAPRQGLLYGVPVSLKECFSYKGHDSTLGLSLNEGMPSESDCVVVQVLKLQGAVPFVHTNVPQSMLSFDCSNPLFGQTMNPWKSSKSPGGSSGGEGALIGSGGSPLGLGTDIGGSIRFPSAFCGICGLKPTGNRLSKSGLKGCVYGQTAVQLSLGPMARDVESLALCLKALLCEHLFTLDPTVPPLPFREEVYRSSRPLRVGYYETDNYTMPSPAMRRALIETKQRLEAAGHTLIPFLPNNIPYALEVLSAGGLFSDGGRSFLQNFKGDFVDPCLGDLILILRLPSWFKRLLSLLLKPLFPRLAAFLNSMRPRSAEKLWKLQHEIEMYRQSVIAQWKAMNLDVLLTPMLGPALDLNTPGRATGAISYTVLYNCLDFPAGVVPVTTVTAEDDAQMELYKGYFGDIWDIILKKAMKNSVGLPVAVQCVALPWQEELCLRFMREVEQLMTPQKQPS

[3] = Stability in mouse plasma assessed as half life; assay type: ADME, cell-free; in short: as §2
[4] = molecular target: Cannabinoid receptor 2 (Homo sapiens) (UniProt P34972); assay: Displacement of [3H]CP55940 from human CB2 receptor expressed in HEK293 cells by competition-equilibrium binding analysis; assay type: cell-based
Cannabinoid receptor 2 (Homo sapiens), sequence (P34972 whole entry): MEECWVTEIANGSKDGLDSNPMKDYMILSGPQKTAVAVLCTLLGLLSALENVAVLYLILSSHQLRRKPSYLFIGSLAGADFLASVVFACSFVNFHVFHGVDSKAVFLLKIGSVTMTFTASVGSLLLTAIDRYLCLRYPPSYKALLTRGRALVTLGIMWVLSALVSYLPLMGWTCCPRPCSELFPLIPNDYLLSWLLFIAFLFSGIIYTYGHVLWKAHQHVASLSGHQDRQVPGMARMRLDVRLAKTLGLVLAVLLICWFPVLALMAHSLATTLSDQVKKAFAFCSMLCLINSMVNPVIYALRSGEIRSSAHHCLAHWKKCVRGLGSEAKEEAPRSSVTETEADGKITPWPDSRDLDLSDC
In short: (§3)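 HEK293 cell membranes expressing mouse or human CB2; competition-equilibrium binding against [3H]CP-55,940.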

[5] = Stability in human gastric fluid assessed as half life; assay type: ADME, tissue-based, Gastric juice; in short: as §2
[6] = Selectivity ratio of IC50 for human recombinant His-tagged MGL expressed in Escherichia coli BL21 DE3 cells to IC50 for rat recombinant His/GST-tagged FAAH expressed in Escherichia coli cells by fluorescence based assay
[7] = Stability in human plasma assessed as half life; assay type: ADME, cell-free; in short: as §2
[8] = molecular target: Cannabinoid receptor 1 (Rattus norvegicus) (UniProt P20272); assay: Displacement of [3H]CP55940 from CB1 receptor in rat brain by competition-equilibrium binding analysis
Target sequence in this assay (P20272 whole entry, looked up): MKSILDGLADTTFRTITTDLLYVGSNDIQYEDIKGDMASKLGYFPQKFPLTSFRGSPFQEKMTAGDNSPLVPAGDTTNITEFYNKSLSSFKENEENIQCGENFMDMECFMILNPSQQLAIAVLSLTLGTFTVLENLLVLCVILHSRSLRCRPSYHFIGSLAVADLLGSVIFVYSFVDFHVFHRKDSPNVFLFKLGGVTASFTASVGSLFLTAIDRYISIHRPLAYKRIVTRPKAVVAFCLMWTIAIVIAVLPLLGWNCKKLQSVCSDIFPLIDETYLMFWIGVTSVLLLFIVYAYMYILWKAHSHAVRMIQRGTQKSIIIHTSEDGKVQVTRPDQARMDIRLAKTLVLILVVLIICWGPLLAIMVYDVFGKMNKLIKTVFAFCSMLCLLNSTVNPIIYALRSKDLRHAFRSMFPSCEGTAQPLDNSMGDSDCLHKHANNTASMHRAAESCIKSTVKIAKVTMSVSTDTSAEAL

[9] = Selectivity ratio of IC50 for human full length ABHD6 expressed in Escherichia coli cells to IC50 for rat recombinant His/GST-tagged FAAH expressed in Escherichia coli cells by fluorescence based assay
Homo sapiens [10] = organism: Homo sapiens; assay: Selectivity ratio of IC50 for human full length ABHD6 expressed in Escherichia coli cells to IC50 for human recombinant MBP-tagged FAAH expressed in Escherichia coli cells by fluorescence based assay
[11] = molecular target: Cannabinoid receptor 2 (Mus musculus) (UniProt P47936); assay: Displacement of [3H]CP55940 from mouse CB2 receptor expressed in HEK293 cells by competition-equilibrium binding analysis; assay type: cell-based; in short: as §3
Cannabinoid receptor 2 (Mus musculus), sequence (P47936 whole entry): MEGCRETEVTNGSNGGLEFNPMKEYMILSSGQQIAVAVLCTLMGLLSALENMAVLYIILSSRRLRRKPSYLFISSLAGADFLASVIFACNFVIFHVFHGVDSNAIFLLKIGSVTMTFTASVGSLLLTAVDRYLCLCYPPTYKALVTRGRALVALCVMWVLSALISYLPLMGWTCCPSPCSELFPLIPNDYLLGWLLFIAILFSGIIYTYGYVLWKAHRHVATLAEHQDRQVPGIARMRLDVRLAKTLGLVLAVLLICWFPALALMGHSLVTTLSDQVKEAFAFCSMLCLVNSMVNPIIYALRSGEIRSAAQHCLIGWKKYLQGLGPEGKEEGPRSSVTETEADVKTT

[12] = molecular target: T3, Fatty-acid amide hydrolase 1 (Homo sapiens, UniProt O00519); assay: Inhibition of human recombinant MBP-tagged FAAH expressed in Escherichia coli cells using AAMCA as substrate incubated for 15 mins followed by substrate addition and measured after every 20 mins for 4 hrs by fluorescence based assay; in short: as §1
T3 sequence (O00519 whole entry): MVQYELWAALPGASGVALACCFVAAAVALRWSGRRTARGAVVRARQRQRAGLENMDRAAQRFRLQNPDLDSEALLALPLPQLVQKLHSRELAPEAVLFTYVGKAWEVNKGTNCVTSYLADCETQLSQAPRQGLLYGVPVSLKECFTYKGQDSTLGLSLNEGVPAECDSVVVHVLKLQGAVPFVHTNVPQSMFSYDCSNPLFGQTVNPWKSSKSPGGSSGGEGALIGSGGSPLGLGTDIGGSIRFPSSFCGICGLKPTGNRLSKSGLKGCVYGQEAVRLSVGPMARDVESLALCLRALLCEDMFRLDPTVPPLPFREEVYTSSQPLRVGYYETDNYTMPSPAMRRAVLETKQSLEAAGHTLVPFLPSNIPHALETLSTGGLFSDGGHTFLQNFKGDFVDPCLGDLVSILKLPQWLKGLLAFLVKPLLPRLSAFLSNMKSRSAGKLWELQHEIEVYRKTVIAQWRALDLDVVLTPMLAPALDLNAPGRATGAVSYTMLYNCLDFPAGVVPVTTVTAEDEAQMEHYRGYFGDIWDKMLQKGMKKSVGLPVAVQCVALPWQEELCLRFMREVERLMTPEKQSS

[13] = Stability in rat plasma assessed as half life; assay type: ADME, cell-free; in short: as §2
[14] = molecular target: Cannabinoid receptor 1 (Rattus norvegicus) (UniProt P20272); assay: Displacement of [3H]CP55940 from CB1 receptor in rat brain by competition-equilibrium binding analysis; assay type: tissue-based
In short: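 Rat brain membranes as CB1 source; competition-equilibrium binding against [3H]CP-55,940.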
Target sequence in this assay (P20272 whole entry): as the sequence (P20272 whole entry, looked up) above

Homo sapiens [15] = organism: Homo sapiens; assay: Selectivity ratio of IC50 for human recombinant His-tagged MGL expressed in Escherichia coli BL21 DE3 cells to IC50 for human recombinant MBP-tagged FAAH expressed in Escherichia coli cells by fluorescence based assay
[16] = Stability in rat liver microsomes assessed as half life; assay type: ADME, Microsome; in short: as §2
[17] = Stability in human liver microsomes assessed as half life; assay type: ADME, Microsome; in short: as §2
[18] = Stability in mouse liver microsomes assessed as half life; assay type: ADME, Microsome; in short: as §2
[19] = Stability in rat gastric fluid assessed as half life; assay type: ADME, tissue-based, Gastric juice; in short: as §2

O=C(Oc1cccc(N2CCCCC2)c1)N1CCC(c2ccc(F)cc2)CC1
IC50 (Monoglyceride lipase): > 1 µM | half-life [1]: > 60 min | IC50 [2]: 0.0068 µM | half-life [3]: > 60 min | Activity [4]: inactive | half-life [5]: > 60 min | Ratio IC50 [6]: > 1000 | half-life [7]: > 60 min | Activity [8]: inactive | Ratio IC50 [9]: > 1000 | Ratio IC50 (Homo sapiens [10]): > 1000 | Activity [11]: inactive | IC50 [12]: 0.04 µM | half-life [13]: > 60 min | Activity [14]: inactive | Ratio IC50 (Homo sapiens [15]): > 1000 | half-life [16]: 15 to 25 min | half-life [17]: 15 to 25 min | half-life [18]: 15 to 25 min | half-life [19]: > 60 min

O=C(Oc1cccc(N2CCS(=O)(=O)CC2)c1)N1CCN(Cc2cccc(-c3ccccc3)c2)CC1
IC50 (Monoglyceride lipase): > 1 µM | half-life [1]: > 60 min | IC50 [2]: 0.0021 µM | half-life [3]: > 60 min | Activity [4]: inactive | half-life [5]: > 60 min | Ratio IC50 [6]: > 1000 | half-life [7]: > 60 min | Activity [8]: inactive | Ratio IC50 [9]: > 1000 | Ratio IC50 (Homo sapiens [10]): > 1000 | Activity [11]: inactive | IC50 [12]: 0.0019 µM | half-life [13]: > 60 min | Activity [14]: inactive | Ratio IC50 (Homo sapiens [15]): > 1000 | half-life [16]: 15 to 25 min | half-life [17]: 15 to 25 min | half-life [18]: 15 to 25 min | half-life [19]: > 60 min

O=C(Oc1cccc(N2CCS(=O)(=O)CC2)c1)N1CCN(c2ccc(F)cc2)CC1
IC50 (Monoglyceride lipase): > 1 µM | IC50 [2]: 0.0125 µM | Activity [4]: inactive | Ratio IC50 [6]: > 1000 | Activity [8]: inactive | Ratio IC50 [9]: > 1000 | Ratio IC50 (Homo sapiens [10]): > 1000 | Activity [11]: inactive | IC50 [12]: 0.0205 µM | Activity [14]: inactive | Ratio IC50 (Homo sapiens [15]): > 1000

O=C(Oc1cccc(N2CCS(=O)(=O)CC2)c1)N1C[C@H]2C[C@@H]1CN2c1ccc(F)cc1
IC50 (Monoglyceride lipase): > 1 µM | IC50 [2]: 0.0171 µM | Activity [4]: inactive | Ratio IC50 [6]: > 1000 | Activity [8]: inactive | Ratio IC50 [9]: > 1000 | Ratio IC50 (Homo sapiens [10]): > 1000 | Activity [11]: inactive | IC50 [12]: 0.0203 µM | Activity [14]: inactive | Ratio IC50 (Homo sapiens [15]): > 1000

COc1ccc(C2CCN(C(=O)Oc3cccc(N4CCS(=O)(=O)CC4)c3)CC2)cc1
IC50 (Monoglyceride lipase): > 1 µM | half-life [1]: > 60 min | IC50 [2]: 0.00261 µM | half-life [3]: > 60 min | Activity [4]: inactive | half-life [5]: > 60 min | Ratio IC50 [6]: > 1000 | half-life [7]: > 60 min | Activity [8]: inactive | Ratio IC50 [9]: > 1000 | Ratio IC50 (Homo sapiens [10]): > 1000 | Activity [11]: inactive | IC50 [12]: 0.0063 µM | half-life [13]: > 60 min | Activity [14]: inactive | Ratio IC50 (Homo sapiens [15]): > 1000 | half-life [16]: 15 to 25 min | half-life [17]: 15 to 25 min | half-life [18]: 15 to 25 min | half-life [19]: > 60 min

C[C@H]1CN(c2ccc(F)cc2)CCN1C(=O)Oc1cccc(N2CCS(=O)(=O)CC2)c1
IC50 (Monoglyceride lipase): > 1 µM | IC50 [2]: 0.0405 µM | Activity [4]: inactive | Ratio IC50 [6]: > 1000 | Activity [8]: inactive | Ratio IC50 [9]: > 1000 | Ratio IC50 (Homo sapiens [10]): > 1000 | Activity [11]: inactive | IC50 [12]: 0.0729 µM | Activity [14]: inactive | Ratio IC50 (Homo sapiens [15]): > 1000

Reference: ChEMBL document CHEMBL4359929, “Piperidine and piperazine inhibitors of fatty acid amide hydrolase targeting excitotoxic pathology” (Bioorg Med Chem, 2019)
